# Screening data as filed in PubChem BioAssay.
# UBC9 SUMO inh: inhibitors of human SUMOylation (UBC9); P63279; HTRF SUMOylation assay, SAE1/SAE2 + UBC9, in vitro; inhibition, % at 35 µM; 290,000 tested, 0.36% active; AID 2006; in the data active = inhibition above about 50%, passing the limit was not always enough
# Target sequence (P63279 whole entry, looked up): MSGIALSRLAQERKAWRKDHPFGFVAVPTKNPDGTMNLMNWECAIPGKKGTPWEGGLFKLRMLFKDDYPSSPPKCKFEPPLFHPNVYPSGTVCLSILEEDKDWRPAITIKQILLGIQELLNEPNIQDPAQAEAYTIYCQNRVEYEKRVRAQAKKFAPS
# DNA FID counter: fluorescent intercalator displacement, NS3 helicase counter-screen | DNA fluorescent intercalator displacement, fluorescence | inhibition, % at 7.9 µM | 290,000 tested, 0.17% active; in the data active = inhibition above about 37%;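 also: 0% = vehicle and 100% = reference compound; higher means more ethidium bromide displaced from hairpin DNA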
# SUMO Mot1 rescue: SUMOylation pathway inhibition by Mot1-301 growth rescue; S. cerevisiae Mot1-301 growth rescue, ATP luminescence, 38.5C; percent above DMSO median, 100 means doubled; growth rescue, % at 18.8 µM; 320,000 tested, 1% active; AID 2716;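 active = every valid replicate shows activation above 250% relative to neutral control wells; inactive = the rest, any valid replicate at or below 250%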;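 also: OY570 slx delta 5 strain wells were the positive control but not used for scaling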
# IMP-1 inh: blocks Pseudomonas aeruginosa IMP-1 metallo-beta-lactamase; purified IMP-1, nitrocefin hydrolysis, epi-absorbance fluorescence; inhibition, % at 5.6 µM; 290,000 tested, 0.45% active;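 active = inhibition above the mean plus 3 SD of all compounds in the same screening run, cut at about 4.5% in these data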;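 also: 0% = IMP-1 with DMSO and 100% = DMSO wells lacking enzyme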
#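 Material – recombinant IMP-1 enzyme, purified · Amount – IMP-1 0.2 nM before substrate addition · Medium – HEPES buffer pH 7.1 with ZnSO4 and Brij 35 · Timing – 25 °C, 15 min preincubation, 25 min reaction · Measured by – plate fluorescence quenching by hydrolysis product, ex 480/em 530 nm · Read-out – percent enzyme inhibition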
# VIM-2 inh: inhibitors of Pseudomonas aeruginosa VIM-2 metallo-beta-lactamase; purified VIM-2, nitrocefin hydrolysis, epi-absorbance fluorescence; inhibition, % at 5.6 µM; 290,000 tested, 0.89% active; AID 1527;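 active = inhibition above the mean of all tested compounds plus 3 SD, cutoff set per screening run, cut at about 7.5% in these data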;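 also: red hydrolysis product quenches plate fluorescence so inhibitors raise well fluorescence; 0% = enzyme with DMSO and 100% = DMSO without enzyme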
# NALP1 inh: NALP1 inhibition; S. cerevisiae NALP1/ASC/caspase-1 growth, X-gal OD620, 72 h; AID 2071; 280,000 tested, 0.61% active; inhibition, % at 10 µM; in the data active = inhibition mostly above about 24%, no sharp cut-off; inactive = mostly below about 32%
# * hit, by the source's call; i = inactive; / = no result shown. The list is not random: actives were taken first. Their share in the collection is about 2.9%.
SMILES,UBC9 SUMO inh,DNA FID counter,SUMO Mot1 rescue,IMP-1 inh,VIM-2 inh,NALP1 inh
Cc1ccc2nc(-c3ccc(NC(=O)CN4C(=O)NC(C)(c5ccc(OC(F)F)cc5)C4=O)cc3)sc2c1 (stereo not drawn),25,-5,6,0,-1,5
Cc1cccc2sc(N(CCCN(C)C)C(=O)c3sc4ccccc4c3Cl)nc12,-8,4,-7,-2,-1,54*
COc1ccccc1/C=N/NC(=O)c1nnn(-c2nonc2N)c1-c1cccs1,-4,-24,-6,-2,-3,37*
CCN(CCC(=O)Nc1cc([N+](=O)[O-])ccc1OC)Cc1ccccc1,69*,13,/,-1,-2,25
CCCN1CCN(CCCNC(=O)CCCn2nc(C)c3sc4ccccc4c3c2=O)CC1,-7,20,352*,-1,5,32
S=c1[nH]c(-c2ccccc2)cn1/N=C/c1ccccc1Br,8,-12,14,-2,-3,3
COc1ccc(-c2n[nH]c(=S)n2-c2ccccc2C)cc1,4,-18,-19,-1,8.8*,4
O=C(O)CCC(=O)N1N=C(c2ccc(Br)cc2)CC1c1cccs1 (stereo not drawn),5,-41,2,-3,7.9*,5
COc1cc(/C=C2/C(=O)NN(c3ccc(Cl)cc3)C2=O)cc(Br)c1O,-9,-12,53,9.7*,-4,20
Cc1nc2ccc(NC(=S)NC3CCCCC3)cc2nc1C,17,-4,/,-3,-2,-4
O=C(Nc1ccccc1)c1cccc(N2C(=O)CCC2=O)c1,13,2,-2,-4,-2,15
CC(=O)NC1C(=O)N(CCN2CCOCC2)c2ccc(Br)cc21 (stereo not drawn),62*,-1,-21,-4,-2,14
CCOC(=O)CSc1ccc(S(=O)(=O)N2CCCCC2)cc1[N+](=O)[O-],1,2,-10,-2,-3,30
C(=C\c1ccco1)/C1=NN(c2ccccc2)C(c2ccco2)C1 (stereo not drawn),49,-17,24,-1,-2,34
COc1ccc(NC(=S)N(CCCN2CCCC2)Cc2cccn2Cc2ccc(Cl)cc2)cc1Cl,-2,28,-11,0,-2,6
COc1ccccc1N1CCN(C(=O)C(C)CS(=O)(=O)c2ccc3c(c2)NC(=O)CS3)CC1 (stereo not drawn),-2,-58,-2,11*,-3,11
Cc1ccnc(NC(=O)CS(=O)(=O)c2ccccc2)c1,7,-11,20,-1,0,9
COc1ccc(/C=C/c2nc(S(=O)(=O)c3ccccc3)c(NCCCN(C)C)o2)cc1OC,7,25,-10,-4,8.8*,-7
O=C(CC1NC(=O)NC1=O)Nc1ccc(Cl)cc1 (stereo not drawn),18,0,-13,-2,1,38*
Cc1cc([N+](=O)[O-])cc2c1NCC1CC=CC21 (stereo not drawn),11,3,2,-4,-3,32
CCOC(=O)COc1ccc2nsnc2c1Cl,28,-2,5,-3,-4,2
Cc1ccc(NC(=S)N2CCCC(c3nc4ccccc4[nH]3)C2)cc1 (stereo not drawn),-6,3,523*,-1,0,3
O=C(COC(=O)CNC(=O)c1ccc(Cl)cc1)Nc1ccc2c(c1)OCCO2,6,-13,-21,1,-2,5
COc1ccc(NC(=O)CN(C)C(=O)Cc2ccsc2)cc1,-5,-8,219,5.0*,1,11
O=C(NCCCn1ccnc1)C(=O)NCC(c1cccnc1)N1CCN(c2ccc(F)cc2)CC1 (stereo not drawn),19,-2,4,-3,-1,17
SMILES,UBC9 SUMO inh,DNA FID counter,SUMO Mot1 rescue,IMP-1 inh,VIM-2 inh,NALP1 inh
O=C(CC1SC(=O)NC1=O)Nc1ccc(Cl)cc1 (stereo not drawn),-15,-10,52,1,0,-9
O=C(O)c1sccc1OCc1ccccc1,5,1,11,-5,0,28
Cc1cccc2sc(N(CCN(C)C)C(=O)/C=C/c3cccs3)nc12,5,10,-2,-1,-2,54*
NC(=O)c1cc(Cl)ccc1OCC(=O)Nc1ccc2c(c1)OCO2,/,/,-4,/,/,/
O=C(NCc1ccc2[nH]c3c(c2c1)CCCC3)c1ccc(S(=O)(=O)N2CCCC2)cc1,2,-17,-8,0,12*,27
Nc1c2c(nc3ccccc13)N(c1ccccc1)CC2,6,/,-6,/,/,11
C=CCc1cccc(CNc2c(C)cc(C)cc2C)c1O,-4,-3,387*,0,-1,1
CC(Sc1n[nH]c(N)n1)C(=O)C12CC3CC(CC(C3)C1)C2 (stereo not drawn),12,-2,0,-4,-2,16
COCCCn1c(=O)c2ccccc2n(Cc2ccc(C)cc2)c1=O,16,-33,42,-3,-3,24
CC(=O)Nc1ccc(NC(=O)Cn2c(=O)n(-c3ccc(C)cc3)c(=O)c3oc4ccccc4c32)cc1,21,-18,-31,1,-2,-8
Cc1ccc(C)c(N2CCN(C(=O)c3cc4c(C)nc5ccccc5c4o3)CC2)c1,-9,-28,-4,-3,-3,6
COc1ccccc1/C=C1/SC(=O)N(CCC(=O)Nc2ccc(S(=O)(=O)Nc3nccs3)cc2)C1=O,59*,-14,-8,-3,-1,15
CCOC(=O)C1(Cc2ccccc2)CCN(Cc2cccn2-c2nccs2)CC1,-19,6,22,-2,-2,-7
Cc1cc(=O)n(C)c(=O)n1CCCCOc1ccc([N+](=O)[O-])cc1,4,8,29,-3,-2,50*
COc1cc(OC)cc(C(=O)NCC(=O)OCC(=O)c2ccc3c(c2)-c2ccccc2C3)c1,-31,-13,422,-2,-1,24
COc1ccccc1C(c1nnnn1CCc1ccccc1)N1CCCCCC1 (stereo not drawn),0,-15,10,24*,2,-5
Cc1c(OC(C)C(=O)NCCCN2CCCC2=O)ccc2c3c(c(=O)oc12)CCCC3 (stereo not drawn),27,-40,8,0,10*,8
O=C(COc1nsnc1N1CCOCC1)Nc1ccc(Cl)cc1,2,-3,4,-4,-4,12
COc1ccccc1N1CCN(C(=O)c2sc3nc(C)nc(N4CCN(c5ccccn5)CC4)c3c2C)CC1,13,-49,-18,-1,0,11
COc1ccc(OC)c(NC(=O)C2CCCCC2C(=O)O)c1 (stereo not drawn),8,4,-6,-3,1,-4
COc1ccc([N+](=O)[O-])cc1NC(=O)CC(c1ccccc1)c1ccccc1,-20,7,-5,-4,-4,21
O=C(CC(Cc1ccccc1)C(=O)O)Nc1ccc(F)cc1 (stereo not drawn),9,-7,-4,-1,0,16
COc1ccc(-c2cc(=O)oc3cc(OCC(=O)NCC(O)c4ccccc4)ccc23)cc1 (stereo not drawn),25,-3,13,0,0,16
